Results on seven molecules are retold here after ChEMBL document CHEMBL1811853, “Design and evaluation of 3-aminopyrazolopyridinone kinase inhibitors inspired by the natural product indirubin” (Bioorg Med Chem, 2011).

SMILES strings stand for the structures.

The target of assay [1] is Mitogen-activated protein kinase 3 (Homo sapiens) (UniProt P27361). The assay can be described thus: Inhibition of ERK1 at 30 uM by microfluidic mobility shift assay. The gist of the method:
(§1)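 Single-concentration screen, singlicate, 30 uM final (diluted from 1 mM DMSO solutions), fluorescently tagged peptide substrate appropriate to each kinase, ATP at apparent Km for each protein. Phosphorylated and unphosphorylated peptides separated electrophoretically; conversion is the phosphorylated peak area over the sum of both peaks. No-inhibitor and no-ATP controls; H89 reference on each plate.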

Assay [2] concerns the target T1, Aurora kinase A (Homo sapiens) (UniProt O14965).
T1 sequence (whole entry): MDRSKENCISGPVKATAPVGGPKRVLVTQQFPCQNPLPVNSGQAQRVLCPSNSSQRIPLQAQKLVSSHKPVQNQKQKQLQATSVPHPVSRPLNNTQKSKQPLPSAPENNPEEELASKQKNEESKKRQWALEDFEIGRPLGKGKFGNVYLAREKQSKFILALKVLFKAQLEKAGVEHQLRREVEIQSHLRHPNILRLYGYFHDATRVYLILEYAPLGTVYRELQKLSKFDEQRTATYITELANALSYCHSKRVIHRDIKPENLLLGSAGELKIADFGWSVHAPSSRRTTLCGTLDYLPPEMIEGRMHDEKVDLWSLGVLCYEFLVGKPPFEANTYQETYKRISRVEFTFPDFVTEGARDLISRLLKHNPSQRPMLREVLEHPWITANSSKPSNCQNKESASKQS
The assay can be described thus: Inhibition of AurA at 30 uM by microfluidic mobility shift assay. The procedure, abridged: as §1

Assay [3] has as its target RAC-alpha serine/threonine-protein kinase (Homo sapiens) (UniProt P31749). The experiment in a line: Inhibition of AKT1 at 30 uM by microfluidic mobility shift assay. The gist of the method: as §1
Assay [4] addresses Tyrosine-protein kinase ABL1 (Homo sapiens, UniProt P00519). The assay can be described thus: Inhibition of ABL at 30 uM by microfluidic mobility shift assay. The procedure, abridged:
as §1

For assay [5], the target named is RAC-beta serine/threonine-protein kinase (Homo sapiens) (UniProt P31751). The experiment in a line: Inhibition of AKT2 at 30 uM by microfluidic mobility shift assay. The procedure, abridged:
as §1

Assay [6] concerns the target T2, Serine/threonine-protein kinase Chk1 (Homo sapiens) (UniProt O14757).
T2 sequence (whole entry): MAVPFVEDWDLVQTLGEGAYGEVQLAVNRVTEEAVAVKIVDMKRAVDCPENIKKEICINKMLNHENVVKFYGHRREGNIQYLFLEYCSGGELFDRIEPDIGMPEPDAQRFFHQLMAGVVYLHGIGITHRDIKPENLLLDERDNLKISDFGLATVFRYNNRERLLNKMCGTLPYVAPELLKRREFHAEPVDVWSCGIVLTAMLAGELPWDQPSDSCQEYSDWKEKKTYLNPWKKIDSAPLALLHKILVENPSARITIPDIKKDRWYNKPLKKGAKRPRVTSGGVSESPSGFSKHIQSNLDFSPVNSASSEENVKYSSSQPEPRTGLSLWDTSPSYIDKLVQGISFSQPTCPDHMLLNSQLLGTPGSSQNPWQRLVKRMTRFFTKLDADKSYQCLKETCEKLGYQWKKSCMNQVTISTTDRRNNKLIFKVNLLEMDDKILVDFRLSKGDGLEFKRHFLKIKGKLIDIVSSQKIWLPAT
The assay can be described thus: Inhibition of CHK1 at 30 uM by microfluidic mobility shift assay. The gist of the method:
as §1

The target of assay [7] is Mitogen-activated protein kinase 14 (Homo sapiens, UniProt Q16539). The experiment in a line: Inhibition of p38alpha at 30 uM by microfluidic mobility shift assay. The gist of the method: as §1
Chain of Mitogen-activated protein kinase 14 (Q16539 whole entry): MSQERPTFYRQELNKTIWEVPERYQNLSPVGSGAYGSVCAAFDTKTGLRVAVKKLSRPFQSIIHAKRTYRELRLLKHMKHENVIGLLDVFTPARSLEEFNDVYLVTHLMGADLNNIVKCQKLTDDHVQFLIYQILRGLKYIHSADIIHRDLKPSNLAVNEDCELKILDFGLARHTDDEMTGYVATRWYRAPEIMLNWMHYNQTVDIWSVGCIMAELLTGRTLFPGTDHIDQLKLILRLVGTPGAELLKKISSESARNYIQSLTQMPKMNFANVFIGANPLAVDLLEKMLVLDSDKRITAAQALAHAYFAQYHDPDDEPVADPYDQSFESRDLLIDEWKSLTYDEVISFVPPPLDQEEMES
The target of assay [8] is Proto-oncogene tyrosine-protein kinase Src (Homo sapiens, UniProt P12931). The experiment in a line: Inhibition of SRC at 30 uM by microfluidic mobility shift assay. The procedure, abridged: as §1
Assay [9] addresses Tyrosine-protein kinase Lck (Homo sapiens, UniProt P06239). The experiment in a line: Inhibition of LCK at 30 uM by microfluidic mobility shift assay. The procedure, abridged:
as §1

The target in assay [10] is T3, Serine/threonine-protein kinase D2 (Homo sapiens) (UniProt Q9BZL6).
T3 sequence (whole entry): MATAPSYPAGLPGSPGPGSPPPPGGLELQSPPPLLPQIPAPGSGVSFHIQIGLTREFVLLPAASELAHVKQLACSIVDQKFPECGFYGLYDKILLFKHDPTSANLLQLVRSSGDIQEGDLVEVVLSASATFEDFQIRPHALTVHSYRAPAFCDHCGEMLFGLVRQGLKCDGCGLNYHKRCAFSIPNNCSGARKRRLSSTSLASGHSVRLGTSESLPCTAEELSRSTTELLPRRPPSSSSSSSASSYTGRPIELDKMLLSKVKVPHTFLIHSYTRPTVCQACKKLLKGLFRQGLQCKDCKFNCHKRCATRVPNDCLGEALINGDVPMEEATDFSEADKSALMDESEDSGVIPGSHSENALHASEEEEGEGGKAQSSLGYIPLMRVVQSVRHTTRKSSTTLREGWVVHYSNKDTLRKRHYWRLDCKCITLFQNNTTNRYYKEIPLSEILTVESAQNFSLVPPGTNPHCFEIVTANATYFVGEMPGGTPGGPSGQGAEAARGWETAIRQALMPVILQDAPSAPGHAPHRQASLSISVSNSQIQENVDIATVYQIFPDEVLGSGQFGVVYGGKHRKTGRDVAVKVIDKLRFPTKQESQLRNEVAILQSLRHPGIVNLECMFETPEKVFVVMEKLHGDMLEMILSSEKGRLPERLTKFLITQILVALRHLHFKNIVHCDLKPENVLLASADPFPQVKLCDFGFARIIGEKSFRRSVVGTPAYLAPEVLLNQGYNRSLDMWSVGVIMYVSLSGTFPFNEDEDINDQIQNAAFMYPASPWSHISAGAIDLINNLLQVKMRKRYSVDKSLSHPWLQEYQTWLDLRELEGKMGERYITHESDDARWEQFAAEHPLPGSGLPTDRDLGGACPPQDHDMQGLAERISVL
The experiment in a line: Inhibition of PKD2 at 30 uM by microfluidic mobility shift assay. The procedure, abridged:
as §1

In assay [11] the target is Insulin receptor (Homo sapiens) (UniProt P06213). The experiment in a line: Inhibition of INSR at 30 uM by microfluidic mobility shift assay. The gist of the method:
as §1

Assay [12] addresses Glycogen synthase kinase-3 beta (Homo sapiens) (UniProt P49841). The experiment in a line: Inhibition of GSK3B at 30 uM by microfluidic mobility shift assay. The gist of the method:
as §1

For assay [13], the target named is Ribosomal protein S6 kinase alpha-1 (Homo sapiens) (UniProt Q15418). The experiment in a line: Inhibition of RSK1 at 30 uM by microfluidic mobility shift assay. The gist of the method: as §1
Chain of Ribosomal protein S6 kinase alpha-1 (Homo sapiens) (Q15418 whole entry): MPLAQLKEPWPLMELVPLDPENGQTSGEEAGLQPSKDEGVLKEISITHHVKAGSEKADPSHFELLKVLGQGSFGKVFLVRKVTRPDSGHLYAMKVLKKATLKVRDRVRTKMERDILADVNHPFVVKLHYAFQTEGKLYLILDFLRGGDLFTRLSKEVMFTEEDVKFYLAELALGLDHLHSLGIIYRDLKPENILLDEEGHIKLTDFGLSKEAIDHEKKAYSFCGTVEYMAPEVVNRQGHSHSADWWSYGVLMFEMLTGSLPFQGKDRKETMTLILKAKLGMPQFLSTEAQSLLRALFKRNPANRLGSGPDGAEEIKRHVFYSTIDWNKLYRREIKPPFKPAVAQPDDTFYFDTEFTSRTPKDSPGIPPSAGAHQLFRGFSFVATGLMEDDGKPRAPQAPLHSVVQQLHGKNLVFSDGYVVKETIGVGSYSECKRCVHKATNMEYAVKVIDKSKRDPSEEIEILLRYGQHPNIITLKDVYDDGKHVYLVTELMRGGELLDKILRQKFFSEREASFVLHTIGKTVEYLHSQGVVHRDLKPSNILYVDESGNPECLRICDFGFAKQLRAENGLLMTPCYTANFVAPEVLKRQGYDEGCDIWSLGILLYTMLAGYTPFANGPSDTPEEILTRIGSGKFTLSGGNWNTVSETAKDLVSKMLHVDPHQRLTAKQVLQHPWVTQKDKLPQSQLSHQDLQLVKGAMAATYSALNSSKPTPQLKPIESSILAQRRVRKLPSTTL
Assay [14] in a line: Inhibition of PKA at 30 uM by microfluidic mobility shift assay. The procedure, abridged: as §1
The target in assay [15] is MAP kinase-activated protein kinase 2 (Homo sapiens, UniProt P49137). The assay can be described thus: Inhibition of MAPKAPK2 at 30 uM by microfluidic mobility shift assay. The procedure, abridged:
as §1

For assay [16], the target named is Tyrosine-protein kinase Fyn (Homo sapiens, UniProt P06241). The experiment in a line: Inhibition of FYN at 30 uM by microfluidic mobility shift assay. The gist of the method: as §1
Assay [17] concerns the target Mitogen-activated protein kinase 1 (Homo sapiens) (UniProt P28482). The assay can be described thus: Inhibition of ERK2 at 30 uM by microfluidic mobility shift assay. The procedure, abridged: as §1
Assay [18] deals with Tyrosine-protein kinase Lyn (Homo sapiens, UniProt P07948). The assay can be described thus: Inhibition of LYN at 30 uM by microfluidic mobility shift assay. The gist of the method:
as §1

Chain of Glycogen synthase kinase-3 beta (Homo sapiens) (P49841 whole entry, looked up): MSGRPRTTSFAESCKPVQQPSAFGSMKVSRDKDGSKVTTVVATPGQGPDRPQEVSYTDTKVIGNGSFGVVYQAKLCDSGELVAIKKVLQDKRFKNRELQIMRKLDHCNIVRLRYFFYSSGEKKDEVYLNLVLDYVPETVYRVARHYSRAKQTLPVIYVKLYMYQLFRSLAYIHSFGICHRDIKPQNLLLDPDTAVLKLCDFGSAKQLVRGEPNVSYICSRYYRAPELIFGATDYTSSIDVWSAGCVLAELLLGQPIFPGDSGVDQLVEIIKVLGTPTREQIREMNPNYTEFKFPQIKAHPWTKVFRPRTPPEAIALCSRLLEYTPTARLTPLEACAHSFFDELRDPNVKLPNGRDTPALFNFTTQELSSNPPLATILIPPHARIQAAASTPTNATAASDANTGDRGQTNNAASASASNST
Chain of RAC-beta serine/threonine-protein kinase (Homo sapiens) (P31751 whole entry): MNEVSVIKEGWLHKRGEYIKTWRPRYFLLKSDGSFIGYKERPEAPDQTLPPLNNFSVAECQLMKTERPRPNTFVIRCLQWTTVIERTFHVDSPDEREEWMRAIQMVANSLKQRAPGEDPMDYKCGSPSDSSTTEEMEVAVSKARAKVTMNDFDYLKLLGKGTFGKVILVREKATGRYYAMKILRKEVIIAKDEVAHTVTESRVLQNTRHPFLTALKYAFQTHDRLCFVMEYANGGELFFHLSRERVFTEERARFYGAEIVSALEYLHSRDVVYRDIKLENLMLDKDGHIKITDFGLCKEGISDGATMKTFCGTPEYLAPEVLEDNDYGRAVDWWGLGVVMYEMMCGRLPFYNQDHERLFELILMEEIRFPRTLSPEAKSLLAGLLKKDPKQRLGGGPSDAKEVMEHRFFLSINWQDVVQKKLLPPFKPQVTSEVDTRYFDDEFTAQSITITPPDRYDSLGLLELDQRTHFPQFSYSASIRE
Chain of Insulin receptor (Homo sapiens) (P06213 28-758 limits assumed): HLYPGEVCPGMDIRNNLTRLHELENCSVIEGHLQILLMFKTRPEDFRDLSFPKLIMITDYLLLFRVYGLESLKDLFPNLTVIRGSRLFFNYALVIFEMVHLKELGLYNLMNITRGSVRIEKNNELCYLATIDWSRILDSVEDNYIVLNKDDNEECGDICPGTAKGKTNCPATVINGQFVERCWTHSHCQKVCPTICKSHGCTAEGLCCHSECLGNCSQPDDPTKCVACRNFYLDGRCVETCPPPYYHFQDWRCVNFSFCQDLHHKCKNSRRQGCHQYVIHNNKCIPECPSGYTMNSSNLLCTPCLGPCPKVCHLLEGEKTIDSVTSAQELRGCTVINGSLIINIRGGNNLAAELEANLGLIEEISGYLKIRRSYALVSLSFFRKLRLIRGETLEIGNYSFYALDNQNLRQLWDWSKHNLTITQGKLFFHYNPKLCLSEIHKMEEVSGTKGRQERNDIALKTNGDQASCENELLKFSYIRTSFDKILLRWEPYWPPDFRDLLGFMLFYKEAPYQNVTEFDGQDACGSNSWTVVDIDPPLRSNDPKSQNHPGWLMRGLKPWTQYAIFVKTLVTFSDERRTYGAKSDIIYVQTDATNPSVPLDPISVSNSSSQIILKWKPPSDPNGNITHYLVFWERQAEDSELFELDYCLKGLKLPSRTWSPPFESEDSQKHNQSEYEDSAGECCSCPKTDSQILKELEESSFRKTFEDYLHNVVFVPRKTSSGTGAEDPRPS
Chain of Insulin receptor (Homo sapiens) (P06213 763-1382 limits assumed): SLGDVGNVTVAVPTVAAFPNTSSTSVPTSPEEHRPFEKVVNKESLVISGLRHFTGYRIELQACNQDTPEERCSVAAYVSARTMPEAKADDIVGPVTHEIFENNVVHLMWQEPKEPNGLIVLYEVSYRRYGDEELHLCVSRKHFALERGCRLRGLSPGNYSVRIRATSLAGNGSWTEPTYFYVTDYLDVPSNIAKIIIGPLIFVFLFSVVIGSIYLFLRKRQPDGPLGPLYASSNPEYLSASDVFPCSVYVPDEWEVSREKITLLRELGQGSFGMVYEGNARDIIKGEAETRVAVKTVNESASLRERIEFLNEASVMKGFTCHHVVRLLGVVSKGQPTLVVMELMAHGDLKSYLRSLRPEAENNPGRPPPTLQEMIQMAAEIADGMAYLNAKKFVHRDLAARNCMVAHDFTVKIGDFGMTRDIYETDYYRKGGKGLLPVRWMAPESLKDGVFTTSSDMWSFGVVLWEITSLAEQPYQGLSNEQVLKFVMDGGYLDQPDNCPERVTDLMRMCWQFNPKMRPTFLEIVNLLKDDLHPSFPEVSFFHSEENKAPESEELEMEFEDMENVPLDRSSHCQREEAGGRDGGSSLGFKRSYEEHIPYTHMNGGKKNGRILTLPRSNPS
Chain of Mitogen-activated protein kinase 1 (Homo sapiens) (P28482 whole entry): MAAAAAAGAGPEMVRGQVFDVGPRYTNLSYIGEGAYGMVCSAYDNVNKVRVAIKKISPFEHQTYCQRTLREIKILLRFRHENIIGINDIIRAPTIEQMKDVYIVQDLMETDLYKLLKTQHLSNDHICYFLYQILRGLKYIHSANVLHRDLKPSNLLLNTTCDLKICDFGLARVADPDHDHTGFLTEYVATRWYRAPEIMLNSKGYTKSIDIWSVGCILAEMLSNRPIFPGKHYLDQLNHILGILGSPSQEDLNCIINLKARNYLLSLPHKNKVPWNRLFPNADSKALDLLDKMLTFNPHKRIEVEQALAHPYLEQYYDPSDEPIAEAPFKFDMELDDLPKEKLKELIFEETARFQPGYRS
Chain of Tyrosine-protein kinase Lck (P06239 2-509 limits assumed): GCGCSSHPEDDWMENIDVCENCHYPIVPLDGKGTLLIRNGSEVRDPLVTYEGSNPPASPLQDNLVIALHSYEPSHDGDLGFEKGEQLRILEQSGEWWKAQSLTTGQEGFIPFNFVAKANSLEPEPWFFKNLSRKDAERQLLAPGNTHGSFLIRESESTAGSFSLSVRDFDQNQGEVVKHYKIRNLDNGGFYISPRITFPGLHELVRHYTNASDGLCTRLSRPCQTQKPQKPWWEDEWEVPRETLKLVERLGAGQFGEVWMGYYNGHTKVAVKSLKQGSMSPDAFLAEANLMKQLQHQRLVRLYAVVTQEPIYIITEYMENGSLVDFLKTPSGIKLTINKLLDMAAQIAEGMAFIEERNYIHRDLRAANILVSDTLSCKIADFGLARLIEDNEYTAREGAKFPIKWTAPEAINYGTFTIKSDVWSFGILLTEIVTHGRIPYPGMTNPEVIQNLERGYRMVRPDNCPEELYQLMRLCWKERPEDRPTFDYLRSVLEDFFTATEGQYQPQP
Chain of Mitogen-activated protein kinase 3 (Homo sapiens) (P27361 whole entry): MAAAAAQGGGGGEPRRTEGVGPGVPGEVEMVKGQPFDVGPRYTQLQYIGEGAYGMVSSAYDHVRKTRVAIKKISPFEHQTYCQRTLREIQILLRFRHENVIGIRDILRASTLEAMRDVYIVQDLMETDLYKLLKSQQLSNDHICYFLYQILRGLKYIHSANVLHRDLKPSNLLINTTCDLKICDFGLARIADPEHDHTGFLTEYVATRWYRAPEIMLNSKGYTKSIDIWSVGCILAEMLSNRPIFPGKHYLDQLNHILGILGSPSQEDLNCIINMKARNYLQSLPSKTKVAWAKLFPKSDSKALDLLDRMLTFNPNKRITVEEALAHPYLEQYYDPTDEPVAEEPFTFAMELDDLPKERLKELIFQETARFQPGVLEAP
Chain of MAP kinase-activated protein kinase 2 (P49137 whole entry, looked up): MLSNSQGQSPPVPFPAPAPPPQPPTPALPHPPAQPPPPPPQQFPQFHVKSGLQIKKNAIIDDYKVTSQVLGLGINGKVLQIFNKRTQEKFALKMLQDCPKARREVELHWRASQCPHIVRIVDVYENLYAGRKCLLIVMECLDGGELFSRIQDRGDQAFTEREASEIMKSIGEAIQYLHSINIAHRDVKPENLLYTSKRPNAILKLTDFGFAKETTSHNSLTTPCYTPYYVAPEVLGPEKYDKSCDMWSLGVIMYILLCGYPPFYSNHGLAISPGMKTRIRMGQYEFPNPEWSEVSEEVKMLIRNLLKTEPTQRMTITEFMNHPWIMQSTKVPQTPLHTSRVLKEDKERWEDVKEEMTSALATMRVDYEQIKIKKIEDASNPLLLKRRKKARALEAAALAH

One may read the inhibition as the change of the read-out against control, counted positive when it falls. For `Nc1n[nH]c2c3c([nH]c(=O)c12)CCCC3`, the inhibition in assay [1] was 5%; in assay [2], 12%; in assay [3], -3%; in assay [4] it was 0%; in assay [5], -1%; in assay [6] it was 17%. The inhibition is -4% in assay [7]; 6% in [8]; 7% in assay [9]; -7% in assay [10]; -3% in assay [11]; 23% in assay [12]. For the same molecule, the inhibition was -9% in assay [13]; 2% in assay [14]; 5% in [15]; 11% in assay [16]; 6% in assay [17]; 12% in [18].
With `COc1cccc(-c2cc3[nH]nc(N)c3c(=O)[nH]2)c1`, the inhibition was determined as 20% in assay [1]; 49% in [2]; 4% in [3]; 44% in [4]; 2% in [5]; 13% in [6]. Further, the inhibition in assay [7] was 10%; in [8], 62%; in assay [9], 48%; in [10] it was 17%; in [11] it was 20%; in [12] it was 58%. The inhibition came to 20% in [13]; 48% in assay [14]; 56% in assay [15]; 42% in assay [16]; 15% in assay [17]; 49% in assay [18].
Consider `Nc1n[nH]c2cc(-c3ccc(N4CCOCC4)cc3)[nH]c(=O)c12`, for which the inhibition in [1] is 9%; in [2] it was 51%; in assay [3] it was -1%; in [4], 61%; in assay [5], 7%; in assay [6], 29%. The inhibition is 6% in assay [7]; 74% in assay [8]; 44% in [9]; 15% in assay [10]; 6% in assay [11]; 41% in assay [12]. The inhibition in assay [13] was 16%; in [14], 88%; in [15] it was 55%; in [16] it was 62%; in assay [17], -3%; in [18], 63%.
In the case of `Cc1cc2[nH]nc(N)c2c(N2CCCCC2)n1`, the inhibition worked out at 6% in assay [1]; 84% in [2]; 36% in assay [3]; 18% in assay [4]; 11% in assay [5]; 11% in [6]. Moreover, the inhibition was found to be 1% in assay [7]; 33% in [8]; 48% in assay [9]; 14% in assay [10]; 9% in assay [11]; 55% in assay [12]. The inhibition was 46% in assay [13]; 86% in [14]; -1% in assay [15]; 53% in [16]; 6% in assay [17]; 45% in [18].
With `Cc1cc2c(c(NC(=O)Nc3ccccc3)nn2C)c(=O)[nH]1`, the inhibition in assay [1] was determined as 4%; in assay [2] it was 10%; in assay [3] it was 4%; in assay [4], 15%; in [5], 11%; in [6], 5%. The inhibition was 7% in assay [7]; 17% in assay [8]; 12% in [9]; -4% in assay [10]; -5% in assay [11]; 2% in assay [12]. For the same molecule, the inhibition in assay [14] is -6%; in assay [15], 0%; in assay [16], 7%; in assay [17], 7%; in [18] it was 16%.
`Cc1cc2c(c(N)nn2C)c(=O)[nH]1`: the inhibition in assay [1] was -2%; in assay [2], 4%; in assay [3], 11%; in assay [4], 0%; in assay [5], 4%; in assay [6] it was -8%. Moreover, the inhibition is 6% in [7]; 9% in [8]; -1% in assay [9]; 5% in assay [10]; 3% in assay [11]; 1% in assay [12]. The inhibition in [13] is 2%; in assay [14] it was -3%; in assay [15] it was 29%; in assay [16], -8%; in assay [17] it was 8%.
Regarding `Cc1nc(N)c2c(=O)[nH]c(C)cc2n1`, the inhibition was 4% in [1]; 3% in assay [2]; -2% in [3]; 18% in [4]; 2% in [5]; 9% in [6]. The inhibition in [7] was 2%; in assay [8], 9%; in assay [9], 5%; in assay [10], 6%; in assay [11], 3%; in assay [12] it was 52%. For the same molecule, the inhibition in [14] came to 2%; in assay [15], 18%; in assay [16], 8%; in [17], 3%; in assay [18], 7%.
